Reference: ChEMBL document CHEMBL1131483, “Discovery of novel pyridinopolyamines with potent antimicrobial activity: deconvolution of mixtures synthesized by solution-phase combinatorial chemistry” (1998)
In brackets after ≈: the same amount, converted by molar mass.

How the values were obtained:
Type in all cases: functional
Escherichia coli [1] = assay: (§1) Minimum inhibitory concentration of Escherichia coli growth.
Streptococcus pyogenes [2] = assay: Minimum inhibitory concentration of Streptococcus pyogenes (wt) growth.
Outline: (§2)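 Streptococcus pyogenes in Todd-Hewitt broth at 37 °C. The tier II strain is ATCC 49399. Overnight culture at about 1 × 10^7 cells/well, sample in 4% DMSO in water, duplicate. Percent growth versus a no-compound well by A595 at 24 h. MIC is a concentration range: full inhibition at the upper value, growth at the lower. Ampicillin and tetracycline were controls.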

Staphylococcus aureus = assay: Minimum inhibitory concentration of Staphylococcus aureus growth.
Outline: (§3)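 Broth-microdilution at 37 °C. Strains and media: E. faecalis ATCC 29212 in Todd-Hewitt, K. pneumoniae ATCC 13883 and P. vulgaris ATCC 8427 in nutrient broth, S. aureus ATCC 25923 in trypticase soy broth. About 1 × 10^7 cells/well, sample in 4% DMSO in water, duplicate. A595 read at 24 h versus a no-compound well. MIC is reported as a range. Ampicillin and tetracycline were controls.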

Proteus vulgaris = assay: Minimum inhibitory concentration of Proteus vulgaris growth.; outline: as §3
Candida albicans = assay: Minimum inhibitory concentration of Candida albicans growth.
Outline: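 Candida albicans ATCC 10231 in YM broth at 22 °C. Overnight culture added to sample in 4% DMSO in water, about 1 × 10^5 cells/well, 150 μL, duplicate. Growth scored visually at 48 h. MIC is reported as a concentration range: full inhibition at the upper value, viable cells at the lower. Amphotericin B was the positive control.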

Pseudomonas aeruginosa = assay: Minimum inhibitory concentration of Pseudomonas aeruginosa growth.
Outline: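 Pseudomonas aeruginosa ATCC 27853 in nutrient broth at 37 °C. About 1 × 10^7 cells/well, sample in 4% DMSO in water, 150 μL, duplicate. Growth relative to an untreated well was read at A595 after 24 h. MIC is given as a range, complete inhibition at the higher concentration. Ciprofloxacin was the positive control.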

Streptococcus pyogenes [3] = assay: Minimum inhibitory concentration of Streptococcus pyogenes growth.; outline: as §2
Enterococcus faecalis = assay: Minimum inhibitory concentration of Enterococcus faecalis growth.; outline: as §3
Escherichia coli [4] = assay: as §1; remark: listed apart in the source
Klebsiella pneumoniae = assay: Minimum inhibitory concentration of Klebsiella pneumoniae growth.; outline: as §3
[5] = Escherichia coli, read-out: MIC
[6] = Streptococcus pyogenes, read-out: MIC

| Compound | MIC (Escherichia coli [1]; [5]) | MIC (Streptococcus pyogenes [2]) | MIC (Staphylococcus aureus) | MIC (Proteus vulgaris) | MIC (Candida albicans; Candida albicans) | MIC (Pseudomonas aeruginosa) | MIC (Streptococcus pyogenes [3]; [6]) | MIC (Enterococcus faecalis) | MIC (Escherichia coli [4]) | MIC (Klebsiella pneumoniae) | MIC (Escherichia coli [1]) | MIC (Candida albicans) | MIC (Streptococcus pyogenes [3]) |
| --- | --- | --- | --- | --- | --- | --- | --- | --- | --- | --- | --- | --- | --- |
| OCCCNCCN(Cc1ccccc1)Cc1cccc(CN(Cc2ccccc2)Cc2ccccc2)n1 | 10 µM (≈ 5.09 µg/mL) | 6 µM (≈ 3.05 µg/mL) | 25 µM (≈ 12.7 µg/mL) | 50 µM (≈ 25.4 µg/mL) | 50 µM (≈ 25.4 µg/mL) | 50 µM (≈ 25.4 µg/mL) | 5 µM (≈ 2.54 µg/mL) | 12 µM (≈ 6.1 µg/mL) | 12 µM (≈ 6.1 µg/mL) | 50 µM (≈ 25.4 µg/mL) |  |  |  |
| OCCCNCCN(Cc1cccc(F)c1)Cc1cccc(CN(Cc2cccc(F)c2)Cc2cccc(F)c2)n1 | 5 µM (≈ 2.81 µg/mL) | 6 µM (≈ 3.38 µg/mL) | 12 µM (≈ 6.75 µg/mL) |  | 50 µM (≈ 28.1 µg/mL) |  | 5 µM (≈ 2.81 µg/mL) | 25 µM (≈ 14.1 µg/mL) | 12 µM (≈ 6.75 µg/mL) |  |  |  |  |
| COC(=O)c1cccc(CN(CCNCCCO)Cc2cccc(CN(Cc3cccc(C(=O)OC)c3)Cc3cccc(C(=O)OC)c3)n2)c1 | 20 µM (≈ 13.7 µg/mL) | 12 µM (≈ 8.19 µg/mL) | 25 µM (≈ 17.1 µg/mL) |  | 50 µM (≈ 34.1 µg/mL) |  | 10 µM (≈ 6.83 µg/mL) | > 100 µM | 25 µM (≈ 17.1 µg/mL) |  |  |  |  |
| COC(=O)c1cccc(CN(Cc2cccc(C(F)(F)F)c2)Cc2cccc(CN(CCNCCCO)Cc3cccc(C(F)(F)F)c3)n2)c1 | 6 µM (≈ 4.22 µg/mL) | 6 µM (≈ 4.22 µg/mL) | 12 µM (≈ 8.43 µg/mL) | > 100 µM | > 100 µM | > 100 µM | 3 µM (≈ 2.11 µg/mL) | 6 µM (≈ 4.22 µg/mL) | > 100 µM | > 100 µM |  |  |  |
| O=[N+]([O-])c1cccc(CN(Cc2cccc(C(F)(F)F)c2)Cc2cccc(CN(CCNCCCO)Cc3cccc(C(F)(F)F)c3)n2)c1 | 6 µM (≈ 4.14 µg/mL) | 6 µM (≈ 4.14 µg/mL) | 6 µM (≈ 4.14 µg/mL) | > 100 µM | > 100 µM | > 100 µM | 3 µM (≈ 2.07 µg/mL) | 6 µM (≈ 4.14 µg/mL) | > 100 µM | > 100 µM | 5 µM (≈ 3.45 µg/mL) | > 100 µM | 5 µM (≈ 3.45 µg/mL) |
| OCCCN(CCN(Cc1ccccc1)Cc1cccc(CN(Cc2ccccc2)Cc2ccccc2)n1)Cc1ccccc1 | 25 µM (≈ 15 µg/mL) |  |  |  | 5 µM (≈ 2.99 µg/mL) |  | 25 µM (≈ 15 µg/mL) |  |  |  |  |  |  |
| Cc1cccc(CN(CCNCCCO)Cc2cccc(CN(Cc3cccc([N+](=O)[O-])c3)Cc3cccc(C(F)(F)F)c3)n2)c1 | 25 µM (≈ 15.9 µg/mL) | 6 µM (≈ 3.81 µg/mL) | 6 µM (≈ 3.81 µg/mL) | > 100 µM | 50 µM (≈ 31.8 µg/mL) | > 100 µM | 5 µM (≈ 3.18 µg/mL) | 6 µM (≈ 3.81 µg/mL) | > 100 µM | > 100 µM |  |  |  |
| Cc1cccc(CN(CCNCCCO)Cc2cccc(CN(Cc3cccc(F)c3)Cc3cccc(C(F)(F)F)c3)n2)c1 | 5 µM (≈ 3.04 µg/mL) | 6 µM (≈ 3.65 µg/mL) | 6 µM (≈ 3.65 µg/mL) | > 100 µM | < 12.5 µM | > 100 µM | 5 µM (≈ 3.04 µg/mL) | 6 µM (≈ 3.65 µg/mL) | > 100 µM | 25 µM (≈ 15.2 µg/mL) |  |  |  |
| Cc1cccc(CN(CCNCCCO)Cc2cccc(CN(Cc3cccc(C)c3)Cc3cccc(C(F)(F)F)c3)n2)c1 | 25 µM (≈ 15.1 µg/mL) | 6 µM (≈ 3.63 µg/mL) | 6 µM (≈ 3.63 µg/mL) | > 100 µM | < 12.5 µM | > 100 µM | 5 µM (≈ 3.02 µg/mL) | 6 µM (≈ 3.63 µg/mL) | > 100 µM | 12 µM (≈ 7.26 µg/mL) |  |  |  |
| O=[N+]([O-])c1cccc(CN(CCNCCCO)Cc2cccc(CN(Cc3cccc([N+](=O)[O-])c3)Cc3cccc([N+](=O)[O-])c3)n2)c1 | 10 µM (≈ 6.44 µg/mL) | 12 µM (≈ 7.72 µg/mL) | 12 µM (≈ 7.72 µg/mL) | > 100 µM | > 100 µM | > 100 µM | 5 µM (≈ 3.22 µg/mL) | > 100 µM | > 100 µM | > 100 µM |  |  |  |
| COC(=O)c1cccc(CN(Cc2cccc(C(F)(F)F)c2)Cc2cccc(CN(CCNCCCO)Cc3cccc(C)c3)n2)c1 | 25 µM (≈ 16.2 µg/mL) | 6 µM (≈ 3.89 µg/mL) | 12 µM (≈ 7.79 µg/mL) | > 100 µM | < 12.5 µM | > 100 µM | 5 µM (≈ 3.24 µg/mL) | 6 µM (≈ 3.89 µg/mL) | > 100 µM | > 100 µM |  |  |  |
| Cc1cccc(CN(CCNCCCO)Cc2cccc(CN(Cc3cccc(C)c3)Cc3cccc(C)c3)n2)c1 | 5 µM (≈ 2.75 µg/mL) | 6 µM (≈ 3.3 µg/mL) | 6 µM (≈ 3.3 µg/mL) | > 100 µM | 12 µM (≈ 6.61 µg/mL) | > 100 µM | 5 µM (≈ 2.75 µg/mL) | 6 µM (≈ 3.3 µg/mL) | 6 µM (≈ 3.3 µg/mL) | > 100 µM |  |  |  |
| Cc1cccc(CN(CCNCCCO)Cc2cccc(CN(Cc3cccc(C(F)(F)F)c3)Cc3cccc(C(F)(F)F)c3)n2)c1 | 25 µM (≈ 16.5 µg/mL) | 6 µM (≈ 3.95 µg/mL) | 12 µM (≈ 7.9 µg/mL) | > 100 µM | > 100 µM | > 100 µM | 5 µM (≈ 3.29 µg/mL) | 6 µM (≈ 3.95 µg/mL) | > 100 µM | > 100 µM |  |  |  |
| NCc1cccc(CNCCNCCCO)n1 | > 100 µM |  |  |  | > 100 µM |  | > 100 µM |  |  |  |  |  |  |
| OCCCNCCN(Cc1cccc(C(F)(F)F)c1)Cc1cccc(CN(Cc2cccc(F)c2)Cc2cccc(C(F)(F)F)c2)n1 | 6 µM (≈ 3.98 µg/mL) | 6 µM (≈ 3.98 µg/mL) | 12 µM (≈ 7.95 µg/mL) | > 100 µM | > 100 µM | > 100 µM | 6 µM (≈ 3.98 µg/mL) | 6 µM (≈ 3.98 µg/mL) | > 100 µM | > 100 µM |  |  |  |
| OCCCNCCN(Cc1cccc(C(F)(F)F)c1)Cc1cccc(CN(Cc2ccccc2)Cc2cccc(C(F)(F)F)c2)n1 | 3 µM (≈ 1.93 µg/mL) | 12 µM (≈ 7.74 µg/mL) | 25 µM (≈ 16.1 µg/mL) | > 100 µM | > 100 µM | > 100 µM | 3 µM (≈ 1.93 µg/mL) | 12 µM (≈ 7.74 µg/mL) | > 100 µM | 50 µM (≈ 32.2 µg/mL) |  |  |  |
| Cc1cccc(CN(Cc2cccc(C(F)(F)F)c2)Cc2cccc(CN(CCNCCCO)Cc3cccc(C(F)(F)F)c3)n2)c1 | 3 µM (≈ 1.98 µg/mL) | 6 µM (≈ 3.95 µg/mL) | 12 µM (≈ 7.9 µg/mL) | > 100 µM | > 100 µM | > 100 µM | 3 µM (≈ 1.98 µg/mL) | 6 µM (≈ 3.95 µg/mL) | > 100 µM | 100 µM (≈ 65.9 µg/mL) |  |  |  |
| OCCCNCCN(Cc1cccc(C(F)(F)F)c1)Cc1cccc(CN(Cc2cccc(C(F)(F)F)c2)Cc2cccc(C(F)(F)F)c2)n1 | 5 µM (≈ 3.56 µg/mL) | 12 µM (≈ 8.55 µg/mL) | 6 µM (≈ 4.28 µg/mL) | > 100 µM | > 100 µM | > 100 µM | 5 µM (≈ 3.56 µg/mL) | > 100 µM | > 100 µM | > 100 µM |  |  |  |
| Cc1cccc(CN(CCNCCCO)Cc2cccc(CN(Cc3ccccc3)Cc3cccc(C(F)(F)F)c3)n2)c1 | 5 µM (≈ 2.95 µg/mL) | 6 µM (≈ 3.54 µg/mL) | 6 µM (≈ 3.54 µg/mL) | > 100 µM | < 12.5 µM | > 100 µM | 5 µM (≈ 2.95 µg/mL) | 6 µM (≈ 3.54 µg/mL) | 25 µM (≈ 14.8 µg/mL) | 12 µM (≈ 7.09 µg/mL) |  |  |  |
